Experimental data pooled from the literature.
Protocols differ between the studies behind these lines.
MMP1: Interstitial collagenase (MMP1, Homo sapiens, UniProt P03956)
PPARA: Peroxisome proliferator-activated receptor alpha (PPARA, Homo sapiens, UniProt Q07869)

With `Nc1ncc(-c2nc(N3CCOCC3)nc(N3CCOCC3)n2)c(C(F)F)n1` the remaining binding was 100% (Hepatocyte growth factor receptor (MET, Homo sapiens, UniProt P08581, M1250T); cell-free assay, competition with immobilised ligand; 10 µM).
The remaining binding of `Cc1nn(C)cc1-c1nc2c(N3CCN(Cc4ccc(Cl)cc4)CC3)c(Cl)cnc2[nH]1` is reported as 100% (Cyclin-dependent kinase-like 1 (CDKL1, Homo sapiens, UniProt Q00532); binding, competition with immobilised ligand; 1 µM).
The inhibition of `C#Cc1n[nH]c2c(-c3cn([C@@H](C)c4ccccn4)c(=O)[nH]c3=O)cc(F)cc12` is reported as -0.3% (TRAF2 and NCK-interacting protein kinase (TNIK, Homo sapiens, UniProt Q9UKE5); enzyme activity, inhibitor; 0.1 µM).
With `N=C(N)c1ccc2cc(OC(=O)c3ccc(N=C(N)N)cc3)ccc2c1` the inhibition was 0% (MMP1; enzyme activity, inhibitor; 10 µM).
`CC1CCC(C(C)C)C(P(=O)(c2ccccc2)c2ccccc2)C1` (stereo not shown) has a remaining activity of -94.5% (Potassium voltage-gated channel subfamily A member 5 (KCNA5, Homo sapiens, UniProt P22460); ion current, inhibitor, patch clamp; 1 µM).
The inhibition of `O=C(Nc1cccnn1)N1CCN([C@@H]2CCOc3cc(C(F)(F)F)ccc32)CC1` is reported as 8% (MMP1; cell-free assay; 20 µM).
`O=S(=O)(O)C(F)(F)C(F)(F)OC(F)(C(F)(F)F)C(F)(F)OC(F)C(F)(F)F` (stereo not shown) gave an Emax of 28% (PPARA; reporter gene, agonist, luciferase).
`CN(C)C(=O)COC(=O)Cc1ccc(OC(=O)c2ccc(NC(=N)N)cc2)cc1` has an inhibition of 0% (Caspase-9 (CASP9, Homo sapiens, UniProt P55211); enzyme activity, inhibitor; 10 µM).
With `COc1ncccc1-c1cnn2ccc(N3CCN(C(=O)OC(C)C)CC3)nc12` the remaining binding was 49% (Mitogen-activated protein kinase kinase kinase 1 (MAP3K1, Homo sapiens, UniProt Q13233); binding, competition with immobilised ligand; 1 µM).
`CN1CCN(c2ccc(Nc3nccc(-c4ccccc4)n3)cc2C(F)(F)F)CC1` has a remaining binding of 13% (Calcium-dependent protein kinase 1 (CDPK1, Plasmodium falciparum, UniProt P62344); binding; 10 µM).
For `O=C(O)C(F)(F)C(F)(F)C(F)(F)C(F)(F)C(F)(F)C(F)(F)F`, the Emax was 113% (PPARA; reporter gene, agonist, luciferase; COS-7).
With `Clc1cccc(-c2c[nH]c3nccc(N4CCOCC4)c23)c1` the ΔTm was over 7.4 °C (Serine/threonine-protein kinase 4 (STK4, Homo sapiens, UniProt Q13043); thermal stability, DSF).
`O=C(O)C(F)(F)C(F)(F)C(F)(F)C(F)(F)C(F)(F)C(F)(F)C(F)(F)F` has an Emax of 92% (PPARA; reporter gene, agonist, luciferase; COS-7).
The inhibition of `C#Cc1n[nH]c2c(-c3cn([C@@H](C)c4ccccc4)c(=O)[nH]c3=O)cc(F)cc12` is reported as 6.5% (Inactive tyrosine-protein kinase PEAK1 (PEAK1, Homo sapiens, UniProt Q9H792); enzyme activity, inhibitor; 0.1 µM).
`COc1cc(Nc2ncc(F)c(Nc3ccc4c(n3)NC(=O)C(C)(C)O4)n2)cc(OC)c1OC` gave an inhibition of 71% (Serine/threonine-protein kinase OSR1 (OXSR1, Homo sapiens, UniProt O95747); binding, competition with immobilised ligand; 10 µM).
`CN[C@@H](C)C(=O)N[C@@H](CNC(=O)c1ccc(S(=O)(=O)F)c(OC)c1)C(=O)N1CCC[C@H]1C(=O)N[C@@H]1CCc2c(F)cccc21` has a kinact of 0.0258 s⁻¹ (E3 ubiquitin-protein ligase XIAP, BIR3 (XIAP, Homo sapiens, UniProt P98170); enzyme activity, inhibitor).
